RGS4 block: inhibitors of human RGS4; 0.45% of 310,000 active; P49798; HEK293 M3R/RGS4 inducible, Fluo-4 calcium flux; stronger effect = higher value; triggered by carbachol at its EC20; B-score at 10 µM; AID 463165;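 active means B-score, a plate-corrected calcium signal, over three deviations above library mean, with baseline fluorescence within five deviations of library mean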;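 further: RGS4 expression induced by doxycycline in cells with stable M3 receptor; B-score is computed from the integrated fluorescence ratio over baseline after carbachol; higher B-score means a larger calcium signal and so more RGS4 inhibition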
MrgX1 ag: agonists of human MrgX1 receptor | Q96LB2 | MrgX1-HEK293 cells, Fluo-4 calcium fluorescence, agonist mode; stronger effect = higher value | B-score at 10 µM | 0.44% of 310,000 active;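 active means calcium response B-score plate-corrected fluorescence ratio at least 3 library SD, with starting fluorescence B-score inside 5 SD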
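Material: MrgX1-expressing HEK293 cells / Dosing: compound as first of three additions / Incubation: overnight seeding, then 1 h dark dye loading / Signal: Fluo-4 NW calcium fluorescence / Evaluation: B-scored fluorescence response ratio / Benchmarks: positive and negative control wells on each plate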
Cl transport mod: modulators of human KCC2 chloride dependent transport; Q9H2X9; KCC2 cells, thallium flux FluoZin-2 fluorescence; B-score of Tl+ flux slope (higher = more flux/activation; lower = inhibition) at 10 µM; 2.2% of 190,000 active;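 active means thallium flux slope and its plate-corrected score both differing from the plate sample mean at a set confidence after two filtering rounds, in either direction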;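 further: slope of fluorescence scaled to starting intensity during 10 to 20 s after thallium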
Target sequence (Q9H2X9 whole entry, looked up): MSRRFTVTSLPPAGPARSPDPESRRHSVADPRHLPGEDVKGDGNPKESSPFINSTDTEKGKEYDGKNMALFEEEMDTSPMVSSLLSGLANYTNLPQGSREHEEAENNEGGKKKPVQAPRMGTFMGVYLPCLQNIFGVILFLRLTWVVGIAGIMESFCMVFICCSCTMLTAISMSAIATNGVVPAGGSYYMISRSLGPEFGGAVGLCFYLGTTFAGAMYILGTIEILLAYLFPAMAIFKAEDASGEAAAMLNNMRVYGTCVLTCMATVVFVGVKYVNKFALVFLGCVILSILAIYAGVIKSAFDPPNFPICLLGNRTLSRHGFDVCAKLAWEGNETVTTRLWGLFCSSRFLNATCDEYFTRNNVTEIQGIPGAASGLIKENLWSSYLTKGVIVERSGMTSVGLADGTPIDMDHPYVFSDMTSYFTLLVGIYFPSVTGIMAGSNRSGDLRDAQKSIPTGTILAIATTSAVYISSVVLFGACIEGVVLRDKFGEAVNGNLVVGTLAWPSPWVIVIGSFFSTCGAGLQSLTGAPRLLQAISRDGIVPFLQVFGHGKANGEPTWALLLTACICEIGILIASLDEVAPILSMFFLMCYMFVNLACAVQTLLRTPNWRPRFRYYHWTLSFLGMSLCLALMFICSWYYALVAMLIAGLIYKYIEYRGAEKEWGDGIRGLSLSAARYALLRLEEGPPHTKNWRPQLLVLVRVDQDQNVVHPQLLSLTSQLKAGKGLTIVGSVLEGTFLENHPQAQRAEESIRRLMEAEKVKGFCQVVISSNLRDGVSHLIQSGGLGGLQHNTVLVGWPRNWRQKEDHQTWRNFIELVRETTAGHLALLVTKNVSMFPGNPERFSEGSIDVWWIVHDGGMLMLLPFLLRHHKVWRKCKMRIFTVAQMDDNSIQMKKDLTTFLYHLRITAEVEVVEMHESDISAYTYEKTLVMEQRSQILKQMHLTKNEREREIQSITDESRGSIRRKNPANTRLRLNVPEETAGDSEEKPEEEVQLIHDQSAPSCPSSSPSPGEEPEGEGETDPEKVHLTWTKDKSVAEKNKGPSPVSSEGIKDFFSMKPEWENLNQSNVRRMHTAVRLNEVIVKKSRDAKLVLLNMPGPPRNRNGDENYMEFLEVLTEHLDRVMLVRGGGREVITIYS
MrgX1 antagonist: human MrgX1 receptor antagonism, primary screen; MRGX1-HEK293 calcium flux, Fluo-4, BAM8-22 antagonism; stronger effect = lower value; AID 588676; B-score at 10 µM; 1.3% of 310,000 active; Q96LB2;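 active means calcium-response B-score plate-corrected more than 3 library SD below zero, starting fluorescence within 5 deviations, no agonist response on first addition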;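 further: peak minus trough fluorescence over baseline after final BAM8-22 challenge near maximal dose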
MrgX1 PAM: allosterically activates human MrgX1 receptor signaling. Q96LB2. MrgX1-HEK293, Fluo-4 calcium flux, FDSS; stronger effect = higher value. B-score at 10 µM. 0.63% of 310,000 active. AID 588675;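 active means plate-corrected calcium response at least 3 library SD above typical, normal starting fluorescence, not activating the receptor alone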;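 further: compound read alongside a low EC10 to EC30 dose of BAM8-22 agonist; peak minus trough fluorescence over baseline measured at the second addition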
RGS4 act: RGS4 potentiation or activation | HEK293 M3R/inducible RGS4, carbachol calcium flux Fluo4; stronger effect = lower value | B-score at 10 µM | 0.92% of 310,000 active | AID 463111;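 active means B-score of the integrated calcium signal more than 4 SD below the library mean, with starting fluorescence not abnormally high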;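 further: negative B-score means reduced calcium response which marks RGS4 activation or potentiation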
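System: HEK293 FlpIn-TREx cells, stable M3R, doxycycline-inducible RGS4. Timing: overnight RGS4 induction, 30 min dye load 37 °C, 20 min compound RT. Also added: carbachol, ECmax concentration. Measured by: Fluo4 fluorescence kinetic imaging of calcium. Evaluation: integrated calcium ratio converted to B score.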
Large screens that a line does not name were inactive. Most compounds without a hit are left out; they make up all but 4.7% or so of the library.

C=CCOc1ccc(/C=C/C(=O)OCC(=O)N2CCCc3ccccc32)cc1	MrgX1 antagonist -9.46 (no result: Cl transport mod)
O=C(NCCc1cccc(C(F)(F)F)c1)C1CCC(=O)N(C2CC2)C1 (centres undefined)	none (no result: Cl transport mod)
CC(Oc1ccc(Cl)cc1)C(=O)Nc1nccs1 (centres undefined)	none
CCOC1=C/C(=C/c2c(N)n3oc(C)cc3nc2=O)C=CC1=O	MrgX1 PAM 8.6
CCOc1ncccc1C(=O)Nc1cccc(C(=O)Nc2cccc(S(=O)(=O)CCO)c2)c1	MrgX1 antagonist -5.27
Cc1cccc(N2CC(C(=O)Nc3nnc(SCC(=O)N4CCOCC4)s3)CC2=O)c1 (centres undefined)	none (no result: Cl transport mod)
CCC1=C(OC(=O)N(CC)CC)N2C(=O)OC(=NCC3CC3)[C@]2(Cc2ccccc2)[C@H]2C1=CC[C@H]1C(=O)NC(=O)[C@H]12	MrgX1 antagonist -8.1
NC1=NC(=Nc2ccccc2)c2ccccc21	none
Cc1onc(-c2c(Cl)cccc2Cl)c1C(=O)N1CCc2ccccc21	RGS4 act -7.6
O=C(Cc1ccccc1)NC(=S)Nc1cccc(C(F)(F)F)c1	Cl transport mod 6
COc1cc(/C=C2/C(=N)N3C(=NC2=O)SN=C3S(=O)(=O)C(C)C)ccc1OS(=O)(=O)c1ccccc1	MrgX1 PAM 13 (no result: Cl transport mod)
O=C(N/C(=C/c1ccccc1Cl)C(=O)N1CCCCC1)c1ccco1	none (no result: Cl transport mod)
COC(=O)CC1C(=O)NCCN1C(=O)Nc1ccc(Cl)cc1 (centres undefined)	none
O=c1c2ccccc2nc(-c2ccccc2Cl)n1O	none
COc1ccccc1C1NC=C([N+](=O)[O-])C=C1[N+](=O)[O-] (centres undefined)	MrgX1 ag 29
COc1ccccc1C(=O)OC(C)CN1CCN(C)CC1 (centres undefined)	none (no result: Cl transport mod)
CCOC(=O)C1(Cc2ccc(OC)cc2)CCN(C(=O)c2cncs2)CC1	none (no result: Cl transport mod)
C/C(=N\N=C(N)N)c1ccc(Cl)c(Cl)c1	MrgX1 PAM 14
CCCS(=O)(=O)c1nnnn1-c1cccc(OC)c1	MrgX1 ag 50
NC(=O)CC(NC(=O)c1ccc(Br)cc1)c1ccc(NC2CCCCCC2)c([N+](=O)[O-])c1 (centres undefined)	none (no result: Cl transport mod)
Cc1n[nH]c(C)c1N=Nc1cc(Cl)ccc1Cl	MrgX1 antagonist -5.4 (no result: Cl transport mod)
Cc1c(CCOC(=O)c2ccccc2)sc[n+]1Cc1ccccc1	RGS4 act -10
CCC(CC)C(=O)Nc1cccc(-c2ccc3nncn3n2)c1	none (no result: Cl transport mod)
Cc1ccc(CSc2nc3ccccc3cc2C=O)cc1	RGS4 act -8.3
CNC(=S)Nc1ccc2nc(C)oc2c1	none
O=[N+]([O-])c1cc(F)c2cccnc2c1O	none
N/C(=N\OC(=O)c1cccnc1)c1ccc(Cl)cc1Cl	MrgX1 antagonist -4.6
O=C(Nc1ccccc1)c1cc2ccccc2c(=O)s1	MrgX1 antagonist -7.78
COc1cccc(-c2cn3nc(C)c(C)nc3n2)c1	none (no result: Cl transport mod)
CCCN(CC(=O)Nc1ccccc1C)C(=O)c1ccc(C)c(S(=O)(=O)N2CCCCC2)c1	MrgX1 antagonist -5.4 (no result: Cl transport mod)
COc1ccc(CN2C(=O)c3cccnc3C2=O)cc1S(=O)(=O)N(C)c1cccc(C)c1	none (no result: Cl transport mod)
CCOC(=O)N1CCN(C(=O)c2cccc(N3C(=O)NC4CC3(C)Oc3ccc(Cl)cc34)c2)CC1 (centres undefined)	none (no result: Cl transport mod)
O=C(c1cccs1)N1CCN(C23CC4CC(CC(C4)C2)C3)CC1	RGS4 act -7.29 (no result: Cl transport mod)
CC(/C=N/NC(=O)CCn1nnc2ccccc21)=C\c1ccccc1	MrgX1 antagonist -7.7
Cc1ccc(Oc2ncccc2/C=N/OCc2ccc(Cl)cc2Cl)cc1	MrgX1 PAM 7.3
O=C(NNC(=O)c1ccc(S(=O)(=O)N2CCCCC2)cc1)c1ccc(F)cc1	none (no result: Cl transport mod)
CC(=O)Nc1ccc(N(C(=O)c2ccco2)C(C(=O)NC2CCCC2)c2ccncc2)cc1 (centres undefined)	none (no result: Cl transport mod)
CC(C)(C)c1ccc(C(=O)NC(=S)NNC(=O)COc2ccccc2)cc1	MrgX1 ag 45, RGS4 act -7.5 (no result: Cl transport mod)
COc1ccc(CNC(=O)CN(Cc2ccccc2)S(=O)(=O)c2ccc(Cl)cc2)cc1	MrgX1 antagonist -4.87
c1ccc(OCCOCCN2CCN(C(c3ccccc3)c3ccccc3)CC2)cc1	none
COc1ccc(-n2nc(C(=O)NCC(=O)N(C)Cc3ccccc3)c3ccccc3c2=O)c(OC)c1	none (no result: Cl transport mod)
Cc1nn(-c2ccccc2)c(C)c1-c1cc(C(=O)N/N=C/c2ccc(O)cc2)[nH]n1	RGS4 act -7.1
Cc1ccc(C(=O)Nc2ccc3c(c2)OCO3)cc1	none
Cc1cccc(NC(=O)COn2nnc3ccc(S(C)(=O)=O)cc32)c1	none
CCOC(=O)C(=CNc1nc(-c2ccccc2)c(C(=O)Nc2ccc(-c3ccccc3)cc2)s1)C(=O)OCC	none (no result: Cl transport mod)
O=C(Nc1ccc([N+](=O)[O-])cc1)Nc1ccon1	MrgX1 antagonist -4.6 (no result: Cl transport mod)
O=C(CSc1ccc(-c2nc3ccccc3[nH]2)cn1)Nc1ccc(S(=O)(=O)N2CCCC2)cc1	RGS4 act -7.1
Cc1onc(-c2ccccc2Cl)c1C(=O)N1CCc2ccccc2C1	RGS4 act -7.3
Cc1cc(C(=O)Nc2c(C)nn(Cc3ccc(F)cc3)c2C)on1	MrgX1 antagonist -4.88
O=C(NNC(=S)Nc1cccc(C(F)(F)F)c1)c1cccc(Cl)c1	Cl transport mod 5.8
CCOc1ccccc1NC(=S)NC(=O)c1ccco1	none (no result: MrgX1 ag, Cl transport mod, MrgX1 antagonist, MrgX1 PAM)
COc1nc(N(C)C)nc(N(C#N)CCOC(C)=O)n1	none (no result: Cl transport mod)
CC(=O)c1ccc(NC(=O)CSc2cn[nH]n2)cc1	none (no result: Cl transport mod)
CCN(Cc1ccccc1)C(=S)NC(=O)c1ccccc1Br	none (no result: Cl transport mod)
Cc1cccc(NC(=O)c2n[nH]c([N+](=O)[O-])c2Br)c1C	MrgX1 PAM 7.1
O=C(Cc1ccccc1)NC(=S)Nc1cc(C(F)(F)F)ccc1Cl	none
N#C/C(=C\c1ccc(O)c(O)c1)C(=O)NCCc1ccccc1	none (no result: RGS4 block, Cl transport mod, RGS4 act)
CC(Oc1ccccc1Cl)C(=O)Nc1ccc(S(=O)(=O)N2CCCC2)cc1 (centres undefined)	RGS4 act -7.16 (no result: Cl transport mod)
CCC(C(=O)NC(C)CCc1ccccc1)n1nc(C)n2c(cc3occc32)c1=O (centres undefined)	Cl transport mod -5.5
O=c1c2ccccc2nc(COc2ccccc2)n1/N=C/c1ccc(O)cc1O	RGS4 act -7.8
Cc1ccc(S(=O)(=O)N(C)C)cc1NC(=O)[C@H](Cc1ccccc1)N1C(=O)c2ccccc2C1=O	none
COc1ccc(CCNC(=O)c2ccc3nc(-c4ccco4)c(-c4ccco4)nc3c2)cc1OC	MrgX1 antagonist -4.64 (no result: RGS4 block, RGS4 act)

Screens (PubChem)
